The list is not random: actives were taken first. Their share in the collection is about 1.6%.
T cell modulator – T cell immune modulation candidate | 0.068% of 330,000 active | AID 2052 | 2C CD8+ T cell-vesicle binding, flow cytometry; stronger effect = lower value | response (vesicle binding), % at 7 µM;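 active means response, share of CD8 T cells binding vesicles, and their 90th percentile fluorescence all below set limits, cut at about 80% in these data, passing the limit was not always enough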;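 further: values below 100% mean blocked vesicle binding to the CD8+ T cells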
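Read-out – percent CD8+ FL2 mean versus row control · System – murine 2C transgenic CD8+ T lymphocytes · Times – 1.5 h cell–vesicle binding at 37 °C, then 20 min icy labelling · Control set – naked vesicles low, QL9 vesicles with vehicle high · Detection – cytometric PE anti-B7-1 and Alexa647 anti-CD8 signals after 1% paraformaldehyde fixation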
PKA-R2B activ – activators of human PKA-R2B complex; P22694+P31323; PKA-R2B holoenzyme dissociation, Cy5-IP20 fluorescence polarization; R2B truncated from residue 108, S112A mutant; 0% DMSO only, 100% 113 µM cGMP; activation, % at 11.4 µM; 0.079% of 340,000 active; AID 504700;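 active means activation above a cutoff set at the mean over all compounds plus 3 SD, cut at about 18% in these data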;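 further: higher means more holoenzyme dissociation and a rise in polarization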
HKDC1 inhibitor – inhibitors of human hexokinase HKDC1; recombinant HKDC1, G6PDH/diaphorase resazurin coupled fluorescence; inhibition, % at 20 µM; 0.16% of 340,000 active; AID 493160;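 active means inhibition above about 35% when tested at 20 µM, limit read from the data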
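Test system: HK5 enzyme. Quantity: 5 µg/mL HK5 final. Reagent: glucose and ATP substrates. Schedule: 90 min reaction incubation at room temperature, dark. Technique: resazurin-to-resorufin fluorescence via G6PDH and diaphorase coupling, 525/613 nm. Control set: DMSO wells with and without enzyme mix.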
PKA-R1A activ – activates the PKA-R1A holoenzyme complex; activation, % at 11.4 µM; P00514+P68181; PKA-R1A dissociation, Cy5-IP20 fluorescence polarization; scaled: DMSO 0%, 113 µM cGMP 100%; 0.083% of 340,000 active; AID 504707;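 active means percent activation above the mean of all tested compounds plus 3 SD, cut at about 19% in these data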;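 further: higher means more PKAc released from R1A so a rise in polarization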
PfG6PD inh – PfG6PD (Plasmodium falciparum) enzyme inhibition; 0.78% of 350,000 active; AID 504690; PfGluPho enzyme, NADPH resazurin-diaphorase fluorescence; inhibition, % at 20 µM;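 active means inhibition reaching at least a set limit at 20 µM in the primary screen, cut at about 59% in these data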
ATG4B inhibitor – inhibitors of human ATG4B cysteine protease. Q9Y4P1. ATG4B cleavage of LC3-PLA2, NBD-HPC fluorescence, 1 h. inhibition, % at 8.33 µM. 0.51% of 340,000 active. AID 504462; in the data active means inhibition above about 40%
Target sequence (Q9Y4P1 whole entry, looked up): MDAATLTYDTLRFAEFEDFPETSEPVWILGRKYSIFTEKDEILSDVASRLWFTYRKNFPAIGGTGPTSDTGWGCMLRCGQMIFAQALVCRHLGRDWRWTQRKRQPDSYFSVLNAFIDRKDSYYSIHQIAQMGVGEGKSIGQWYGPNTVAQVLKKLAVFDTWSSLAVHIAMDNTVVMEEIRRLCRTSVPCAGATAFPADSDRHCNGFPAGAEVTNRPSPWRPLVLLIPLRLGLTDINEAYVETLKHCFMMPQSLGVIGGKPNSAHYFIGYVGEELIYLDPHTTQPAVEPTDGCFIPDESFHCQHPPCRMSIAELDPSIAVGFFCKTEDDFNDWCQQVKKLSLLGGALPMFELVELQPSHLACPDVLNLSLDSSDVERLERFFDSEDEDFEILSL
HKDC1 act conf – confirmation of human HKDC1 activators | 14% of 740 active | recombinant HKDC1, G6PDH/diaphorase resazurin fluorescence; stronger effect = lower value | inhibition, % at 20 µM | shares compounds with HKDC1 inhibitor;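 active means inhibition at or below a set negative limit, negative inhibition meaning the enzyme was activated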
ATG4B conf – ATG4B (human) inhibition, single-dose confirmed. shares compounds with ATG4B inhibitor. ATG4B protease fluorescent substrate cleavage assay. inhibition, % at 8.33 µM. 92% of 320 active; in the data active means inhibition above about 39%
PLA2 ctr – inhibits human PLA2, flagging false ATG4B inhibitors. purified PLA2, NBD-C6-HPC fluorescence, 45 min. 66% of 1,600 active. inhibition, % at 8.33 µM. shares compounds with ATG4B inhibitor; in the data active means inhibition above about 50%
Target sequence (P04054 whole entry, looked up): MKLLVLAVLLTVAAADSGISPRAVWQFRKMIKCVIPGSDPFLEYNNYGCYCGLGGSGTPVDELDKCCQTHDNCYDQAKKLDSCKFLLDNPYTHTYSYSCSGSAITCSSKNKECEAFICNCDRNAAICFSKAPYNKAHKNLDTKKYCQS
PfG6PD confirm – PfG6PD inhibition, single-dose confirmed. inhibition, % at 20 µM. 34% of 2,400 active. recombinant PfGluPho, NADPH-diaphorase-resazurin fluorescence. shares compounds with PfG6PD inh;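 active means inhibition of at least 50% at 20 µM in any single replicate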
Diaphorase 10uM – inhibits diaphorase or oxidizes, flagging false PfG6PD hits. inhibition, % at 20 µM. shares compounds with PfG6PD inh. 39% of 820 active. diaphorase-coupled resazurin reduction, fluorescence, NADPH 10 uM;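 active means average inhibition reaching 50% or more with the compound at 20 µM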;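 further: resorufin red fluorescence formed as diaphorase reduces resazurin using NADPH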
Diaph ctr 30uM – counter-screen for P. falciparum G6PD inhibitors: diaphorase inhibitors, oxidizers | shares compounds with PfG6PD inh | Diaphorase/resazurin coupled assay, resorufin fluorescence, 30 uM NADPH | inhibition, % at 20 µM | 29% of 820 active;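 active means inhibition averaging 50% or more, tested at 20 µM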
Large screens that a line does not name were inactive (follow-up assays come after a bar, where shown).

COC(=O)CCC(=O)OC1(C)C(=O)C2=CN(C3CCCC3)C(c3ccc(OC)cc3)=CC2=C(Br)C1=O (stereo not drawn)	HKDC1 inhibitor 38, PfG6PD inh 70 | HKDC1 act conf inactive | PfG6PD confirm 67 | Diaphorase 10uM 56 | Diaph ctr 30uM 51
COc1cc(N=c2ssnc2Cl)cc(OC)c1OC	PfG6PD inh 83 | HKDC1 act conf -46 | PfG6PD confirm 68 | Diaphorase 10uM inactive | Diaph ctr 30uM inactive
COc1ccc(S(=O)(=O)/N=C2\C=C(Nc3ccc(O)cc3)C(=O)c3ccccc32)cc1	HKDC1 inhibitor 42, PfG6PD inh 109 | HKDC1 act conf inactive | PfG6PD confirm 52 | Diaphorase 10uM inactive | Diaph ctr 30uM inactive
O=C1OC(c2ccc(O)cc2)(c2ccc(O)cc2)c2ccccc21	none
COCCN1C=C2C(=O)C(C)(OC(=O)CCC(=O)OC)C(=O)C(Br)=C2C=C1c1ccc(OC)cc1 (stereo not drawn)	HKDC1 inhibitor 38, PfG6PD inh 94 | HKDC1 act conf inactive | PfG6PD confirm inactive
CS(=O)(=O)c1ccc(Cl)c(NC(=O)CN2C(=O)C3CCCCC3C2=O)c1 (stereo not drawn)	none
COc1cc(C[C@@H](C)[C@@H](C)Cc2ccc(O)c(OC)c2)ccc1O	none
O=C1C(Cl)=C(NCCc2ccccc2)C(=O)c2ccccc21	HKDC1 inhibitor 53, PfG6PD inh 97 (no result: T cell modulator) | HKDC1 act conf inactive | PfG6PD confirm 80 | Diaphorase 10uM inactive | Diaph ctr 30uM inactive
COc1cc(CN2CCCC(C(=O)c3ccc4c5c(cccc35)CC4)C2)cc(OC)c1O (stereo not drawn)	PfG6PD inh 74 | HKDC1 act conf inactive | PfG6PD confirm 79 | Diaphorase 10uM inactive | Diaph ctr 30uM inactive
Cc1cc(C)n2nc(-c3ccccc3)c(-c3ccccc3)c2n1	none
Cc1ccccc1NC1=C/C(=N\S(=O)(=O)c2ccc(C(=O)O)cc2)c2ccccc2C1=O	HKDC1 inhibitor 70, PfG6PD inh 78, ATG4B inhibitor 59 | HKDC1 act conf inactive | ATG4B conf inactive | PLA2 ctr inactive | PfG6PD confirm 61 | Diaphorase 10uM 59 | Diaph ctr 30uM 52
N#CC1c2ccccc2-c2ccccc2N1C(=O)c1ccccc1 (stereo not drawn)	none (no result: T cell modulator, HKDC1 inhibitor, ATG4B inhibitor)
CC(=O)C[C@H](O)CC(=O)[C@H]1OC(=O)[C@H](C)C/C=C\Cc2ccccc21	none
CC(=O)Nc1ccc(NC2=C/C(=N/S(=O)(=O)c3cccs3)c3ccccc3C2=O)cc1	HKDC1 inhibitor 44, PfG6PD inh 87 (no result: PKA-R2B activ, PKA-R1A activ) | HKDC1 act conf inactive | PfG6PD confirm 73 | Diaphorase 10uM 73 | Diaph ctr 30uM 76
O=C(O)COc1ccc(Br)cc1/C=N\Nc1ccccn1	none
CN(C)c1ccc(Cc2cc3c(O)ccc(O)c3cc(Cc3ccc(N(C)C)cc3)c2=O)cc1	HKDC1 inhibitor 60, PfG6PD inh 113 (no result: T cell modulator) | HKDC1 act conf inactive | PfG6PD confirm 84 | Diaphorase 10uM inactive | Diaph ctr 30uM inactive
CCOCCn1c(=O)c2c(nc3n2CC(C)CN3Cc2ccccc2)n(C)c1=O (stereo not drawn)	none
COc1ccc(OC)c(/C=C/C(=O)N2CCN(S(=O)(=O)c3ccc(C)cc3C)CC2)c1	none
Cc1ccccc1OCC(=O)Nc1ccccc1N1CCCCC1	none
CCCCCOC(=O)C1=C(C)Nc2nnnn2C1c1ccccc1Cl (stereo not drawn)	none
COCCN(Cc1ccccc1)C(=O)c1cccc(S(=O)(=O)N(C)c2c(C)n(C)n(-c3ccccc3)c2=O)c1	none
CCOc1ccccc1NC(=O)COC(=O)C12CC3CC(CC(O)(C3)C1)C2	none (no result: T cell modulator)
CCOC(=O)C1=C(C)N=c2s/c(=C3\C(=O)Nc4ccccc43)c(=O)n2C1c1ccc2c(c1)OCO2 (stereo not drawn)	none
C=CS(=O)(=O)c1c2cc(OC)ccc2nc2ccc(OC)cc12	PfG6PD inh 69 (no result: T cell modulator) | HKDC1 act conf inactive | PfG6PD confirm inactive
NS(=O)(=O)c1ccc(S(=O)(=O)N2CCCC(c3ccccc3)C2)cc1 (stereo not drawn)	none (no result: T cell modulator, HKDC1 inhibitor, ATG4B inhibitor)
O=C1C(=C(I)I)c2ccccc2-c2ccccc21	HKDC1 inhibitor 61, PfG6PD inh 104, ATG4B inhibitor 61 (no result: T cell modulator) | HKDC1 act conf inactive | ATG4B conf 57 | PLA2 ctr inactive | PfG6PD confirm 60 | Diaphorase 10uM 61 | Diaph ctr 30uM 70
COc1cc([N+](=O)[O-])ccc1-c1ccc(/C=C2\C(=O)ON=C2c2ccccc2)o1	HKDC1 inhibitor 44, PfG6PD inh 74 (no result: T cell modulator) | HKDC1 act conf inactive | PfG6PD confirm inactive
CC(C)c1ccc(S(=O)(=O)/N=C2\C=C(NS(=O)(=O)c3ccccc3)C(=O)c3ccccc32)cc1	none
Cc1ccc(SC2=C(Sc3ccc(C)cc3)C(=O)c3ccccc3C2=O)cc1	HKDC1 inhibitor 66, PfG6PD inh 90 | HKDC1 act conf inactive | PfG6PD confirm 62 | Diaphorase 10uM inactive | Diaph ctr 30uM inactive
O=C1OC(c2ccc3ccccc3c2O)(c2ccc3ccccc3c2O)c2ccccc21	HKDC1 inhibitor 36, PfG6PD inh 75 (no result: T cell modulator) | HKDC1 act conf inactive | PfG6PD confirm 57 | Diaphorase 10uM inactive | Diaph ctr 30uM inactive
CCOc1ccc(N)c(SSc2cc(OCC)ccc2N)c1	PfG6PD inh 68 | HKDC1 act conf inactive | PfG6PD confirm inactive

Screening results from PubChem.
